Data set [1] addresses 5-hydroxytryptamine receptor 7 (Homo sapiens, UniProt P34969). Put plainly: Displacement of [3H]CT from human 5-HT7 receptor expressed in CHO cells by scintillation spectrometry. The data set is classed as cell-based. In a few lines:
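Cloned human 5-HT7 receptor from CHO cells, run under the supplier's recommended conditions with [3H]CT. Nonspecific binding with 25 μM clozapine. Ended by GF/C filtration, then scintillation counting. Ki taken from two nine-concentration displacement curves run in triplicate, single-site fit.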
Background: Loss of bound radioactivity is the signal in a displacement assay; it reports binding, not function.

The target of data set [2] is T1, Adrenergic receptor alpha-1 (Rattus norvegicus, UniProt P15823+P23944+P43140).
T1 sequence (P15823 whole entry): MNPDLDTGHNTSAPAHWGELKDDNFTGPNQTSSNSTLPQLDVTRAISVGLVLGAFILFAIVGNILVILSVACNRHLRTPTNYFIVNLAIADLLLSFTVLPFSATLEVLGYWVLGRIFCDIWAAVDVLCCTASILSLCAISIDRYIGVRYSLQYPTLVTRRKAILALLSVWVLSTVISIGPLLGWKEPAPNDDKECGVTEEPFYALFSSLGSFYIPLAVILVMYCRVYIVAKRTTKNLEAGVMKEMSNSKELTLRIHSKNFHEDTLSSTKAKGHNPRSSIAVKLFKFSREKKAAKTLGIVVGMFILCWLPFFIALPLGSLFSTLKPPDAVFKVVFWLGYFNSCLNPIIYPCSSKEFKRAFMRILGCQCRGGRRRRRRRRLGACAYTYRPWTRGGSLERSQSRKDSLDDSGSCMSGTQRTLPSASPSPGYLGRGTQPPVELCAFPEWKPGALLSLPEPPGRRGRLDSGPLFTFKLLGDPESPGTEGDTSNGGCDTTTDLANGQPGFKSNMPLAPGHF
T1 sequence (P23944 whole entry): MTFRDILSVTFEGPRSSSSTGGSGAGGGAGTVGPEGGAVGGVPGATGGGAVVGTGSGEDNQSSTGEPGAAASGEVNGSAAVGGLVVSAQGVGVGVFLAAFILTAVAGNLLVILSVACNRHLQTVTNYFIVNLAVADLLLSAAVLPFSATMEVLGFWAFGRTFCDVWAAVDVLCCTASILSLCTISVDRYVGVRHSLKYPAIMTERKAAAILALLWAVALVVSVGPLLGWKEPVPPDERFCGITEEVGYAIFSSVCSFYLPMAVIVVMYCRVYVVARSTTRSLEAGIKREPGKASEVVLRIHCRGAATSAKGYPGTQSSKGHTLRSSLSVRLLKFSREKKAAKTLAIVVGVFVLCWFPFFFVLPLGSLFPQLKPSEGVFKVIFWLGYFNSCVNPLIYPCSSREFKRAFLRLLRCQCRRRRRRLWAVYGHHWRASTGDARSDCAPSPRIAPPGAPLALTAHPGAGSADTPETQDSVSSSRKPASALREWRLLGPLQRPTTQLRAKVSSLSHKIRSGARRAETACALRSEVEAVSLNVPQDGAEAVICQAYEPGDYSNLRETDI
T1 sequence (P43140 whole entry): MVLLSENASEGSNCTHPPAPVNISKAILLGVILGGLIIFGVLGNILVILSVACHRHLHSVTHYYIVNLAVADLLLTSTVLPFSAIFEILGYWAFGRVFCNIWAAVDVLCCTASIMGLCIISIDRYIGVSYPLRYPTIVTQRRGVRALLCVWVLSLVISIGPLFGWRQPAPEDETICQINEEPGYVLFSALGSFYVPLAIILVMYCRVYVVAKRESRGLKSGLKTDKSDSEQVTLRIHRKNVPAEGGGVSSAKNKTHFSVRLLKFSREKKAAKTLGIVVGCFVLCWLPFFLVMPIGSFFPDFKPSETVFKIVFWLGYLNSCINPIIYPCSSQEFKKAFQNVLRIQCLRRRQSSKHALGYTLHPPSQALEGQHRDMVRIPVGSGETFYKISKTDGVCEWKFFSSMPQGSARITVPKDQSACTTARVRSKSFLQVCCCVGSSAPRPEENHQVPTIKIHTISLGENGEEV
Put plainly: Displacement of [3H]prazosin from alpha1-adrenergic receptor in rat frontal cortex membrane after 45 mins by scintillation spectrometry. Format: cell membranes. Summed up: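 Rat frontal cortex tissue frozen on dry ice, homogenised in 50 mM Tris-HCl pH 7.7 and washed by centrifugation. [3H]prazosin at 0.6 nM; 10 μM prazosin defines nonspecific binding. 45 min at 25 °C, GF/B filtration, scintillation counting. Triplicates; Ki from two nine-concentration curves fitted to a single-site model.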

The target of data set [3] is T2, 5-hydroxytryptamine receptor 1A (Rattus norvegicus, UniProt P19327).
T2 sequence (P19327 whole entry): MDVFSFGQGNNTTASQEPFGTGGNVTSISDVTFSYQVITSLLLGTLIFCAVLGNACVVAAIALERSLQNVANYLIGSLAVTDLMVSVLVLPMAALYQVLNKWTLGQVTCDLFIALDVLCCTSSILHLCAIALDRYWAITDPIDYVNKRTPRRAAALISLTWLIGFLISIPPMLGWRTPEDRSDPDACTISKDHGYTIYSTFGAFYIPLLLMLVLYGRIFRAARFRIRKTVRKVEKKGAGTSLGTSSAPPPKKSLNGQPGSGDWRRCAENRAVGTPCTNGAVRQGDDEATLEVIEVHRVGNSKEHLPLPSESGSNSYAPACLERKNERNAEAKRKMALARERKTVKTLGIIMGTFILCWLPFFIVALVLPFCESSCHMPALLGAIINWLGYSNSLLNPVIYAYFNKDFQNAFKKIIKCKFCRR
The data set can be described thus: Displacement of [3H]8-OH-DPAT from 5-HT1A receptor in rat frontal cortex membrane after 45 mins by scintillation counting. The data set is classed as cell membranes. In a few lines: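 Membranes from adult rat frontal cortex, prepared in 50 mM Tris-HCl pH 7.7 with washes and a 37 °C preincubation. Incubation buffer: 6.66 mM CaCl2, 16.66 μM pargyline, 0.166% ascorbic acid. Ligand 1.5 nM [3H]8-OH-DPAT; 10 μM 5-HT defines nonspecific binding. 45 min at 25 °C, GF/B filtration, scintillation counting. Triplicates; Ki from two nine-point curves, single-site fit.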

The target in data set [4] is T3, 5-hydroxytryptamine receptor 1A (Rattus norvegicus) (UniProt P19327).
T3 sequence (whole entry): T2 sequence (P19327 whole entry)
The data set can be described thus: Displacement of [3H]8-OH-DPAT from 5-HT1A receptor in rat frontal cortex membrane at 10^-7 M after 45 mins by scintillation counting. Format: cell membranes.

Data set [5] in a line: Selectivity ratio of Ki for alpha1-adrenergic receptor in rat frontal cortex membrane to Ki for human 5-HT7 receptor. The data set is classed as cell membranes.
The nature of data set [6]: Selectivity ratio of Ki for 5-HT1A receptor in rat frontal cortex membrane to Ki for human 5-HT7 receptor. The data set is classed as cell membranes.
Data set [7] can be described thus: Metabolic stability in rat liver microsomes after 60 mins by HPLC-MS/MS analysis. Format: ADME, Microsome. As to conditions: read-out: Stability. In a few lines: (§1)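 Test compound at 100 nM final incubated with rat or human liver microsomes (0.33 mg/mL) at 37 °C for 0, 5, 15, 30 and 60 min. Buffer Tris-HCl pH 7.4 with Mg2+ and BSA. Reaction started with NADPH and stopped with ice-cold MeOH. Parent compound measured by HPLC-MS/MS, positive-ion MRM.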
Background: Liver microsomes are vesicles of endoplasmic reticulum, rich in cytochrome P450 enzymes.

Data set [8] can be described thus: Metabolic stability in human liver microsomes after 60 mins by HPLC-MS/MS analysis. The data set is classed as ADME, Microsome. As to conditions: read-out: Stability. Summed up: as §1

A value given as a limit tells only on which side of the number the result lay.

Chain of 5-hydroxytryptamine receptor 7 (P34969 whole entry): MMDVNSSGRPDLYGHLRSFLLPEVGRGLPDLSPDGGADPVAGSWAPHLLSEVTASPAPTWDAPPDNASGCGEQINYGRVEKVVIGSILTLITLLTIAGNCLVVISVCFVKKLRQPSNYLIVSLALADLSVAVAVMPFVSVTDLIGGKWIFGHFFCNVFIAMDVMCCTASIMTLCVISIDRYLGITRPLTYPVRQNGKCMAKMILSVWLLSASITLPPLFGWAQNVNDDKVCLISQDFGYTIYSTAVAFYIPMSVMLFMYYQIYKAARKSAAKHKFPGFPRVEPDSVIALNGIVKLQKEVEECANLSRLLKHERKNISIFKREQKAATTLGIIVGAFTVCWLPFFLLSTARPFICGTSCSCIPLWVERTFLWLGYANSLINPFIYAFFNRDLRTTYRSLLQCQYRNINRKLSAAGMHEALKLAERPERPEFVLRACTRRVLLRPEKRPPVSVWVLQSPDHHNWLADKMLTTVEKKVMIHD

In the case of `CCC1(CCCCN2CCN(c3ccccn3)CC2)C(=O)Nc2ccccc21` (centres undefined), the values for the Ki in data set [1], in data set [2] and in data set [3] were 4 nM, 150 nM and 55 nM, respectively.

For the molecule `CCC1(CCCCN2CCN(c3cccc(C(F)(F)F)c3)CC2)C(=O)Nc2ccccc21` (centres undefined), the Ki turned out to be 5.1 nM in data set [1] and 36 nM in data set [3].

Turning to `O=C1Nc2cc(F)ccc2C1CCCCN1CC=C(c2cccc(Cl)c2)CC1` (centres undefined), the inhibition in data set [4] was 72%. In data set [1], the Ki came to 13 nM.

With `CCC1(CCCCN2CCN(c3cccc(Cl)c3)CC2)C(=O)Nc2c1cc(Cl)c(F)c2Cl` (centres undefined), the Ki in data set [1] stood at 72 nM; in data set [2], 97 nM; in data set [3], 680 nM.

For the molecule `O=C1Nc2ccccc2C1CCCCN1CCN(c2ccc(Cl)cc2)CC1` (centres undefined), the figures for the Ratio Ki in data set [5] and in data set [6] were 6 and 257, respectively. Moreover, the remaining at 1 h in data set [7] stood at 10%; in data set [8], 52%. In addition, the values for the inhibitory constant (Ki) in data set [1] and in data set [2] were 7 nM and 42 nM, respectively.

Turning to `O=C1Nc2ccccc2C1CCCCN1CCN(c2ccc(F)cc2)CC1` (centres undefined), the inhibition in data set [4] stood at 10%. The inhibition constant (Ki) in data set [1] came to 5 nM; in data set [2] it was 14 nM.

For `O=C1Nc2ccccc2C1CCCCN1CCN(c2ccccn2)CC1` (centres undefined), the Ki came out at 10.9 nM in data set [1], 130 nM in data set [2] and 56 nM in data set [3].

With `O=C1Nc2ccccc2C1CCCCN1CCN(c2ccccc2)CC1` (centres undefined), the figures for the Ki in data set [1], in data set [2] and in data set [3] were 16 nM, 22 nM and 243 nM, respectively.

`O=C1Nc2cc(F)ccc2C1CCCCN1CCN(c2ccc(Cl)cc2)CC1` (centres undefined) displayed an inhibition in data set [4] of 6%. In addition, the Ki amounted to 25 nM in data set [1] and 55 nM in data set [2].

Take `CCC1(CCCCN2CCN(c3cccc(Cl)c3)CC2)C(=O)Nc2cc(F)c(Cl)cc21` (centres undefined): the figures for the Ratio Ki in data set [5] and in data set [6] were 13 and greater than 100, respectively. Besides, the inhibition in data set [4] stood at 16%. Also, the remaining at 1 h in data set [7] is 16%; in data set [8], 46%. The same molecule yielded a Ki in data set [2] of 117 nM.

In the case of `CCC1(CCCCN2CC=C(c3cccc(Cl)c3)CC2)C(=O)Nc2ccc(F)cc21` (centres undefined), the Ki turned out to be 52 nM in data set [1], 140 nM in data set [2] and 123 nM in data set [3].

In the case of `O=C1Nc2cc(F)ccc2C1CCCCN1CCN(c2ccccn2)CC1` (centres undefined), the Ki in data set [1] is 16.8 nM; in data set [2], 33 nM; in data set [3], 99 nM.

Turning to `O=C1Nc2c(Cl)cc(Cl)cc2C1CCCCN1CCN(c2ccc(Cl)cc2)CC1` (centres undefined), the Ki in data set [1] worked out at 107 nM; in data set [2], 757 nM.

On to `O=C1Nc2cc(F)ccc2C1CCCCN1CCN(c2cccc(Cl)c2)CC1` (centres undefined), for which the Ki in data set [1] stood at 6.7 nM; in data set [2], 12.5 nM; in data set [3], 118 nM.

Regarding `CCC1(CCCCN2CCN(c3cccc(Cl)c3)CC2)C(=O)Nc2ccc(F)cc21` (centres undefined), the Ki in data set [2] is 46 nM; in data set [3], 111 nM.

In data set [4], `CCC1(CCCCN2CC=C(c3ccc(F)cc3)CC2)C(=O)Nc2ccccc21` (centres undefined) came in with an inhibition of 62%. The molecule further yielded a Ki in data set [2] of 46 nM.

With `O=C1Nc2ccc(F)cc2C1CCCCN1CCN(c2ccc(Cl)cc2)CC1` (centres undefined), the results for the Ratio Ki in data set [5] and in data set [6] were 3 and greater than 100, respectively. This molecule also came in with an inhibition in data set [4] of 0%. In addition, the remaining at 1 h in data set [7] stood at 28%; in data set [8] it was 44%. Further, the Ki worked out at 40 nM in data set [1] and 116 nM in data set [2].

For the molecule `O=C1Nc2ccccc2C1CCCCN1CC=C(c2cccc(C(F)(F)F)c2)CC1` (centres undefined), the values for the Ki in data set [1], in data set [2] and in data set [3] were 11.1 nM, 310 nM and 19 nM, respectively.

Regarding `CCC1(CCCCN2CCN(c3ccccc3OC)CC2)C(=O)Nc2ccccc21` (centres undefined), the Ki in data set [2] turned out to be 27 nM; in data set [3], 9.8 nM.

For `CCC1(CCCCN2CCN(c3ccc(Cl)cc3)CC2)C(=O)Nc2cc(F)c(Cl)cc21` (centres undefined), the values for the Ratio Ki in data set [5] and in data set [6] were 19 and greater than 100, respectively. Further, the inhibition in data set [4] is 0%. Moreover, the remaining at 1 h in data set [7] was 18%; in data set [8] it was 10%. Also, the Ki in data set [1] was 10 nM; in data set [2] it was 191 nM.

For the molecule `CCC1(CCCCN2CCN(c3ccccc3Cl)CC2)C(=O)Nc2ccccc21` (centres undefined), the Ki in data set [1] amounted to 53 nM; in data set [2] it was 64 nM; in data set [3], 30 nM.

As to `CCC1(CCCCN2CCN(c3cccc(F)c3)CC2)C(=O)Nc2ccccc21` (centres undefined), the values for the Ki in data set [1] and in data set [3] were 11 nM and 73 nM, respectively.

With `O=C1Nc2ccc(F)cc2C1CCCCN1CCN(c2ccccc2)CC1` (centres undefined), the Ki in data set [1] turned out to be 47 nM; in data set [2], 20 nM.

As to `CCC1(CCCCN2CCC(c3ccc(F)cc3)CC2)C(=O)Nc2ccccc21` (centres undefined), the inhibition in data set [4] was found to be 11%. Further, the Ki in data set [1] is 6.9 nM; in data set [2], 29 nM.

Take `CCC1(CCCCN2CCN(c3ccc(Cl)cc3Cl)CC2)C(=O)Nc2ccccc21` (centres undefined): in data set [5], the Ratio Ki came out at 3. This molecule gave an inhibition in data set [4] of 11%. Also, the remaining at 1 h was 17% in data set [7] and 28% in data set [8]. For the same molecule, the Ki in data set [1] stood at 139 nM; in data set [2] it was 380 nM.

The Ki is a dissociation constant, usually derived from enzyme kinetics or from competition with a known ligand. Broadly, the inhibition is the change of the read-out against control, counted positive when it falls.

(Values after ChEMBL document CHEMBL1833955, “Optimization of (arylpiperazinylbutyl)oxindoles exhibiting selective 5-HT₇ receptor antagonist activity” (J Med Chem, 2011).)
